Test results published in publication PMC7614192 (Biomedicine & pharmacotherapy = Biomedecine & …, 2022).

Experiments:
[1] = system: primary human lymphocytes; conditions: primary human lymphocytes in vitro; cited from earlier work
[2] = system: mouse model of multiple sclerosis; conditions: oral application; cited from earlier work
[3] = system: activated human primary T cells (PBMC); experiment: Cell division tracking using CFSE; assay type: cell-based; conditions: cyclotides, anti-CD3/anti-CD28 stimulated human PBMC, 72 h, n = 3
In short: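 PBMC at 5 × 10^6 cells/mL in PBS were labelled with CFSE (5 mM stock diluted 1/1000) for 10 min at 37 °C, and labelling was stopped by washing in complete medium. Cells (2 × 10^5) were activated with anti-CD3/anti-CD28 (100 ng/mL each) and cultured 72 h with test compound or CsA 4.16 μM. Proliferating cells were read by flow cytometry and normalised to the stimulated control. Mean ± SD, n = 3.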

[4] = system: activated human PBMC / T lymphocytes; experiment: Apoptosis and necrosis by annexin V and propidium iodide staining; assay type: cell-based; conditions: cyclotides, annexin V-FITC/PI, n = 3
In short: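 Donor PBMC (2 × 10^5) in RPMI 1640 with 10% heat-inactivated FBS and 2 mM L-glutamine at 37 °C, 5% CO2. Activated with anti-CD3 (HIT3) and anti-CD28 (28.6), 100 ng/mL each, then exposed to test compound. Annexin V-FITC/PI double staining by flow cytometry, normalised to the stimulated control. Camptothecin was the apoptosis control and Triton X-100 (0.5%) the necrosis control. Mean ± SD, n = 3, ANOVA/Dunnett.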

[5] = system: CD107a on CD8+ T cells; experiment: CD8+ T cell degranulation; assay type: cell-based, human; conditions: cyclotides; activated PBMC 24 h, PMA/ionomycin 4 h, MFI of CD107a, n = 3
In short: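 Anti-CD3/anti-CD28 (100 ng/mL each) activated PBMC (2 × 10^5) were treated with test compound, CsA (4.16 μM) or camptothecin (300 μM) for 24 h. They were then restimulated with PMA (50 ng/mL) and ionomycin (500 ng/mL) for 4 h. Staining used CD107a-PE with GolgiStop, read by flow cytometry. CD107a MFI is expressed relative to the stimulated control. n = 3.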

[6] = system: activated human PBMC / T lymphocytes; experiment: Cell cycle progression by DNA content; assay type: cell-based; conditions: cyclotides, 72 h, PI staining, n = 3
In short: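 PBMC were activated with anti-CD3/anti-CD28 (100 ng/mL each) and incubated 72 h with test compound or CsA. Cells were washed, fixed and permeabilised in 70% ice-cold ethanol, then stained with PI plus RNase. Flow cytometry gave the share of living lymphocytes in each cell-cycle phase, reported as mean of three independent experiments.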

[7] = system: CD25 on T lymphocytes; experiment: CD25 activation marker detection; assay type: cell-based, human; conditions: cyclotides; activated PBMC, 24 h, n = 3
In short: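 PBMC (2 × 10^5) were stimulated with anti-CD3/anti-CD28 mAbs (100 ng/mL each) and exposed to test compound for 24 h. Controls were CsA 4.16 μM and camptothecin 300 μM. Stained with anti-CD25-PE plus anti-CD4-APC and read by flow cytometry. Result is the percentage of CD4+ and CD4− T cells expressing CD25, relative to the untreated stimulated control. n = 3, ANOVA/Dunnett.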

Row | Substance | effect on T cell proliferation [1] | clinical scores [2] | concentration with significant reduction in T cell proliferation [3] | concentration with significant increase in the number of apoptotic cells [4] | concentration with significant rise in degranulation levels (CD107a) [5] | concentration with significant reduction in the number of cells in the G2-phase [6] | concentration with significant reduction of CD25 expression [7] | concentration with significant reduction in CD107a levels [5] | concentration with significant induction of necrosis [4]
1 | T20K (GLPVCGETCVGGTCNTPGCKCSWPVCTRN; not fully specified; Kalata-B1 cyclic backbone; UniProt P56254 89-117, looked up, variant T20K) | inhibition of T cell proliferation | significant delay and reductions in clinical scores |  |  |  |  |  |  | 
2 | c-CGESCVFIPCFSSVIGCSCKNKVCYRNGVIP (bicyclic or more) [caripe 12] |  |  | 30 µM | 30 µM | 3 µM | 30 µM |  |  | 
3 | c-CGESCVFIPCFSTVIGCSCKNKVCYRNGVIP (bicyclic or more) [caripe 10] |  |  | 10 µM | 10 µM |  | 10 µM | 10 µM | 10 µM | 
4 | c-CGESCVFIPCFTSVFGCSCKDKVCYRNGIP (bicyclic or more) [caripe 13] |  |  | 30 µM |  |  |  |  |  | 30 µM
5 | c-CGESCVFIPCISTVIGCSCKKKVCYRNGVIP (bicyclic or more) [caripe 11] |  |  | 30 µM | 10 µM | 3 µM | 30 µM |  |  | 
6 | c-CGESCVFIPCITAAIGCSCKKKVCYRNGVIP (bicyclic or more) [caripe 8] |  |  | 10 µM |  | 3 µM | 30 µM | 10 µM | 10 µM | 10 µM
7 | cyclo-CGESCVFIPCTVTALLGCSCKNKVCYRNGIP (bicyclic or more) [caripe 7] |  |  | 10 µM |  |  | 10 µM | 10 µM | 10 µM | 3 µM
